According to ChEMBL document CHEMBL4033676, “Design, synthesis and biological evaluation of 3,4-dihydro-2(1H)-quinoline-O-alkylamine derivatives as new multipotent cholinesterase/monoamine oxidase inhibitors for the treatment of Alzheimer's disease” (Bioorg Med Chem, 2017):

What was measured:
[1] = Selectivity index, ratio of IC50 for equine serum BuChE to IC50 for electric eel AChE
[2] = Inhibition of rat serum BuChE using butyrylthiocholine chloride as substrate after 15 mins by Ellman's method
Method in brief: (§1)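 Ellman assay. Equine serum or rat serum BuChE pre-incubated with test compound at various concentrations (DMSO <1%) in 0.1 M phosphate buffer pH 8.0 for 15 min at 37°C. DTNB (0.2%) added, absorbance read at 412 nm. Inhibition % = (1−Ai/Ac)×100. IC50 is the mean of three independent experiments, each run in triplicate.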

[3] = species on record: Rattus norvegicus; assay: Selectivity index, ratio of IC50 for rat serum BuChE to IC50 for 5% rat cortex homogenate AChE
[4] = biological target: Cholinesterase (Equus caballus, UniProt P81908); assay: Inhibition of equine serum BuChE using butyrylthiocholine chloride as substrate after 15 mins by Ellman's method; method in brief: as §1
Cholinesterase, sequence (P81908 whole entry): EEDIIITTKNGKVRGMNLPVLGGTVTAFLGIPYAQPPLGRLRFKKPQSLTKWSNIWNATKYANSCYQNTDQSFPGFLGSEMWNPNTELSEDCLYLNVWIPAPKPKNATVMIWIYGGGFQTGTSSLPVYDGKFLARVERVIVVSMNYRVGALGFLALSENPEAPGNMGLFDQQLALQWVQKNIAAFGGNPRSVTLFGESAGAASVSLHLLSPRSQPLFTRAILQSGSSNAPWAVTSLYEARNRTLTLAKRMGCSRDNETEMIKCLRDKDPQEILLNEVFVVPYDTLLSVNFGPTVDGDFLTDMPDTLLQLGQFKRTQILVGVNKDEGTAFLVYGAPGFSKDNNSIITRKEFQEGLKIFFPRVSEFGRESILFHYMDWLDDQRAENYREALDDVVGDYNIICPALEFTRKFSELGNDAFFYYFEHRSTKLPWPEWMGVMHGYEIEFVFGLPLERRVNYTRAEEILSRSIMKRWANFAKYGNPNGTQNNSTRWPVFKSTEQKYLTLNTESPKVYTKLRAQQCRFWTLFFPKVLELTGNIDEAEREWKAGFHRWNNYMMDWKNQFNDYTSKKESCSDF

[5] = biological target: T1, Acetylcholinesterase (Rattus norvegicus, UniProt P37136)
T1 sequence (P37136 whole entry): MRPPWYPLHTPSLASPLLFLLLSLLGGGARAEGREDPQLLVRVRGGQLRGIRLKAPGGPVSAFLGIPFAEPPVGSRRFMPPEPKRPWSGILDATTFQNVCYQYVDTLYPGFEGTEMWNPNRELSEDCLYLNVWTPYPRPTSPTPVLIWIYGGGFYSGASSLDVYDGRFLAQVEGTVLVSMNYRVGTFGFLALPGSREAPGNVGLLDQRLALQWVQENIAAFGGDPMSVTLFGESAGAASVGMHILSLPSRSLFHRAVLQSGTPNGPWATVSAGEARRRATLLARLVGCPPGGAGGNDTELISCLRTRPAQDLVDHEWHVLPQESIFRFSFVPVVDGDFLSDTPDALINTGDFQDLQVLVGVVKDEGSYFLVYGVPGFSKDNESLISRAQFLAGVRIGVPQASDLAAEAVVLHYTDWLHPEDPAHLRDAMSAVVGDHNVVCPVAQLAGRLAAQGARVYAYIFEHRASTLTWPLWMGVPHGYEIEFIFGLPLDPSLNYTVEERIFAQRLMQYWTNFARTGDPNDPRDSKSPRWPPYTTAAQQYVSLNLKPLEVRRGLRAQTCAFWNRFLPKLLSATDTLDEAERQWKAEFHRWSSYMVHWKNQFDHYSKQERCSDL

[6] = biological target: T2, Amine oxidase [flavin-containing] B (Homo sapiens, UniProt P27338); assay: biochemical; format: cell-based
T2 sequence (P27338 whole entry): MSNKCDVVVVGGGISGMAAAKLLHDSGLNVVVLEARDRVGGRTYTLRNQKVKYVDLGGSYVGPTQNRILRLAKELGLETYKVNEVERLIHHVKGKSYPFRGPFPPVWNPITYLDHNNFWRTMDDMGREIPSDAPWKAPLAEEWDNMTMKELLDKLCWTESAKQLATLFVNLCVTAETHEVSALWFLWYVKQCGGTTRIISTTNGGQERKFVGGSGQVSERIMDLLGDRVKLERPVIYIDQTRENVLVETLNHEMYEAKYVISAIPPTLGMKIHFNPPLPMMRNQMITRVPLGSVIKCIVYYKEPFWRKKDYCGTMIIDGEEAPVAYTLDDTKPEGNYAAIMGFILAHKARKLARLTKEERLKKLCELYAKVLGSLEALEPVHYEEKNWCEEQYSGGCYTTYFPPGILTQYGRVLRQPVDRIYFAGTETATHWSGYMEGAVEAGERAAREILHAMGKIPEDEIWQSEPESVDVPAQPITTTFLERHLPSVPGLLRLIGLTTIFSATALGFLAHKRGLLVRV

[7] = species on record: Homo sapiens; assay: Selectivity index, ratio of IC50 for recombinant human MAO-B to IC50 for recombinant human MAO-A
[8] = biological target: T3, Amine oxidase [flavin-containing] A (Homo sapiens, UniProt P21397); assay: Inhibition of recombinant human MAO-A expressed in baculovirus infected BTI insect cells using kynuramine as substrate after 30 mins by fluorescence assay
T3 sequence (P21397 whole entry): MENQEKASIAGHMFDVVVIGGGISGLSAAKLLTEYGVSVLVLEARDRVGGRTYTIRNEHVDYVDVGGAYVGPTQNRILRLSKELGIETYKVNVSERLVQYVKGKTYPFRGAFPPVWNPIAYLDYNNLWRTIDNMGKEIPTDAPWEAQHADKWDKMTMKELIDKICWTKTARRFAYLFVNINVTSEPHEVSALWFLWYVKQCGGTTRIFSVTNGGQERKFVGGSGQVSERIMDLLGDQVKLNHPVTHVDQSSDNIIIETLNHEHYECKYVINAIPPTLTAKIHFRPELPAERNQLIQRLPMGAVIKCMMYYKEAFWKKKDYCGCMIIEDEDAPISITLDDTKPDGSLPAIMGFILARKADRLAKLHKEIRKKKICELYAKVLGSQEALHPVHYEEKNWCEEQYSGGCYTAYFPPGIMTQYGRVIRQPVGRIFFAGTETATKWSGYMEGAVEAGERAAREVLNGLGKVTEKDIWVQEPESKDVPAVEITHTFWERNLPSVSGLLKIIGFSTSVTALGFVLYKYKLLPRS

[9] = biological target: Acetylcholinesterase (Electrophorus electricus, UniProt O42275); assay: Inhibition of electric eel AChE using acetylthiocholine chloride as substrate after 15 mins by Ellman's method
Acetylcholinesterase (Electrophorus electricus, UniProt O42275), sequence (O42275 whole entry): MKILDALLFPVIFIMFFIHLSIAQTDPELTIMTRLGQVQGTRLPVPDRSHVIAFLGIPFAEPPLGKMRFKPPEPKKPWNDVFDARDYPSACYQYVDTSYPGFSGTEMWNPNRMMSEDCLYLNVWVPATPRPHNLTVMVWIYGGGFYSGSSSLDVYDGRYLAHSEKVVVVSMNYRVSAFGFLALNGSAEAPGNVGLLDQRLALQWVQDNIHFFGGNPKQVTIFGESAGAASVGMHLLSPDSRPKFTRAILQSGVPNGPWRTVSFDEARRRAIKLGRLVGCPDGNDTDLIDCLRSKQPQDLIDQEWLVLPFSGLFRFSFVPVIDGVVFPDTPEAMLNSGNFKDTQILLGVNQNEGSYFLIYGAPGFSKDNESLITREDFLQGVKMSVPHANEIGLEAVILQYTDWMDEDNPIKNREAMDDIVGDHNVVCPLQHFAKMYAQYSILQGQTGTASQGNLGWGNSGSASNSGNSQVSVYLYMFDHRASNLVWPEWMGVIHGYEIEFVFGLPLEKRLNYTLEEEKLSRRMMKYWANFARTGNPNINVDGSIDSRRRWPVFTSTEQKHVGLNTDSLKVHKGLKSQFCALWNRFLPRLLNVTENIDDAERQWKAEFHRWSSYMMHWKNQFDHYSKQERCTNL

Compound	Ratio IC50 [1]	IC50 [2] [µM]	Ratio IC50 [3]	IC50 [4] [µM]	IC50 [5] [µM]	IC50 [6] [µM]	Ratio IC50 [7]	IC50 [8] [µM]	IC50 [9] [µM]
O=C1CCc2ccc(OCCCCN3CCc4ccccc4C3)cc2N1	0.4	12.4	0.7	3.8	18.2	6.9	1.4	4.9	10.1
C#CCN(CCCCCCOc1ccc2c(c1)NC(=O)CC2)Cc1ccccc1	0.2	24.5	1.9	2.4	13	3.8	3.8	1	13.7
CCN(CC)CCCOc1ccc2c(c1)NC(=O)CC2	2.7	20.5	1.1	29.7	19.2	18.6	2.2	8.4	11.2
O=C1CCc2ccc(OCCCCN3CCN(Cc4ccccc4)CC3)cc2N1	1.8	31.6	2.3	10.7	13.7	9.4	1.3	7.4	6
O=C1CCc2ccc(OCCCCCN3CCCCC3)cc2N1	2.6	31.4	3.8	32.8	8.4	17	2	8.4	12.8
C#CCN(CCCCCOc1ccc2c(c1)NC(=O)CC2)Cc1ccccc1	0.4	29.6	2.1	7	14.3	8.3	0.9	8.9	19.4
C#CCN(CCCOc1ccc2c(c1)NC(=O)CC2)Cc1ccccc1	1.3	30.3	1.2	29.5	26	7.3	0.8	9	23.5
CC(C)N1CCN(CCCCOc2ccc3c(c2)NC(=O)CC3)CC1	4.4	3.7	1	4.5	3.6	7.6	0.5	14.3	1
O=C1CCc2ccc(OCCCN3CCC(N4CCCC4)CC3)cc2N1	6.9	21.5	1.3	39.6	16	19.2	2	9.6	5.8
O=C1CCc2ccc(OCCCN3CCN(Cc4ccccc4)CC3)cc2N1	14.9	34.2	2.7	19.4	12.6	21.8	3.3	6.6	1.3
O=C1CCc2ccc(OCCCCN3CCN(c4ccccn4)CC3)cc2N1	0.6	40	1.9	8.4	21	10.1	1.5	6.9	13.8
O=C1CCc2ccc(OCCCCCCN3CCCC3)cc2N1	0.33	8.5	2.5	0.87	3.4	3.5	2.8	1.3	2.6
O=C1CCc2ccc(OCCCCCN3CCN(Cc4ccccc4)CC3)cc2N1	1.3	29.6	1.9	12.7	15.7	6.5	2.7	2.4	10
CC(C)N1CCN(CCCCCOc2ccc3c(c2)NC(=O)CC3)CC1	3.5	2.7	0.9	3.2	3.2	8.1	1	8.2	0.9
O=C1CCc2ccc(OCCCCCCN3CCc4ccccc4C3)cc2N1	0.1	11.7	1.1	1.2	10.8	4.4	1.3	3.4	8.2
O=C1CCc2ccc(OCCCN3CCc4ccccc4C3)cc2N1	0.4	12.6	0.8	5.5	15.5	18.8	2.2	8.6	13.3
O=C1CCc2ccc(OCCCCN3CCCCC3)cc2N1	1.3	22.8	2	15.7	11.6	6.4	0.7	9.5	11.8
O=C1CCc2ccc(OCCCN3CCN(c4ccccn4)CC3)cc2N1	1.5	39	2	14.4	20	18	17.1	1.1	9.6
CCN(CC)CCCCCCOc1ccc2c(c1)NC(=O)CC2	2.2	24.3	0.6	29.5	41.9	8.6	1.6	5.4	13.3
O=C1CCc2ccc(OCCCCCCN3CCC(N4CCCC4)CC3)cc2N1	6.2	20.2	1.6	32.7	12.3	18.3	3	6.2	5.3
O=C1CCc2ccc(OCCCCCN3CCc4ccccc4C3)cc2N1	0.1	11.2	1.4	0.9	7.8	5.9	1.3	4.6	9.1
CC(C)N1CCN(CCCOc2ccc3c(c2)NC(=O)CC3)CC1	3.3	10.2	0.7	20	14	26.1	2.8	9.4	6.2
O=C1CCc2ccc(OCCCCCCN3CCN(Cc4ccccc4)CC3)cc2N1	0.5	24	1.3	6.6	17.9	4.3	0.7	5.7	12.9
COc1cc2c(cc1OC)C(=O)C(CC1CCN(Cc3ccccc3)CC1)C2 (stereo not drawn) [DONEPEZIL]		4.42							
